ChEMBL document CHEMBL5058577, “EUbOPEN Chemogenomics Library 2 (Multiplex)” (2022)

System: HEK-293T
Test: Multiplex assay against HEK293T
Format: toxicity, cell-based
Details: human
Outline: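 Cells were classed with CellPathfinder machine-learning gating, first as Hoechst high-intensity objects or normal cells, then (normal cells) as healthy, pyknosed or fragmented nuclei, and finally (pyknosed cells) as mitotic or apoptotic. Staining of live cells at seeding used Hoechst33342, BioTracker Green Microtubule Cytoskeleton Dye, MitoTracker Red and Annexin V Alexa Fluor 680, with imaging on a CQ1 microscope at 37°C and 5% CO2 after compound addition. Tubulin, mitochondrial-mass and membrane-permeability phenotypes are per cents of healthy-nucleus cells.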

[1] = 12 h, 1 µM, compound concentration 1 uM, replicate 1
[2] = 12 h, 1 µM, compound concentration 1 uM, replicate 2
[3] = 12 h, 10 µM, compound concentration 10 uM, replicate 1
[4] = 12 h, 10 µM, compound concentration 10 uM, replicate 2
[5] = 24 h, 1 µM, compound concentration 1 uM, replicate 1
[6] = 24 h, 1 µM, compound concentration 1 uM, replicate 2
[7] = 24 h, 10 µM, compound concentration 10 uM, replicate 1
[8] = 24 h, 10 µM, compound concentration 10 uM, replicate 2
[9] = 48 h, 1 µM, compound concentration 1 uM, replicate 1
[10] = 48 h, 1 µM, compound concentration 1 uM, replicate 2
[11] = 48 h, 10 µM, compound concentration 10 uM, replicate 1
[12] = 48 h, 10 µM, compound concentration 10 uM, replicate 2

## CC(/C=C1\SC(=S)N(CCCC(=O)Nc2ccc(C(=O)O)c(O)c2)C1=O)=C\c1ccccc1
[1]
  Population Apoptotic (%): 34%
  Population Fragmented Nuclei (%): 6%
  Population Healthy Nuclei (%): 81%
  Population Hoechst High Intensity Objects (%): 6%
  Population Membrane Permeable-Phenotype (%): 0%
  Population Mitochondria Different-Phenotype (%): 41%
  Population Mitotic Cells (%): 65%
  Population Normal (%): 93%
  Population Pyknosed Nuclei (%): 11%
  Population Tubulin-Different-Phenotype (%): 31%
  Total Cell Count: 422
[2]
  Population Apoptotic (%): 50%
  Population Healthy Nuclei (%): 84%
  Population Mitochondria Different-Phenotype (%): 62%
  Population Mitotic Cells (%): 50%
  Population Pyknosed Nuclei (%): 8%
  Population Tubulin-Different-Phenotype (%): 20%
  Total Cell Count: 389
[3]
  Population Apoptotic (%): 43%
  Population Fragmented Nuclei (%): 5%
  Population Healthy Nuclei (%): 76%
  Population Hoechst High Intensity Objects (%): 7%
  Population Membrane Permeable-Phenotype (%): 0%
  Population Mitochondria Different-Phenotype (%): 45%
  Population Mitotic Cells (%): 56%
  Population Normal (%): 92%
  Population Pyknosed Nuclei (%): 18%
  Population Tubulin-Different-Phenotype (%): 35%
  Total Cell Count: 313
[4]
  Population Apoptotic (%): 51%
  Population Healthy Nuclei (%): 79%
  Population Mitochondria Different-Phenotype (%): 49%
  Population Mitotic Cells (%): 48%
  Population Pyknosed Nuclei (%): 15%
  Population Tubulin-Different-Phenotype (%): 26%
  Total Cell Count: 327
[5]
  Population Apoptotic (%): 27%
  Population Fragmented Nuclei (%): 9%
  Population Healthy Nuclei (%): 79%
  Population Hoechst High Intensity Objects (%): 4%
  Population Membrane Permeable-Phenotype (%): 0%
  Population Mitochondria Different-Phenotype (%): 28%
  Population Mitotic Cells (%): 72%
  Population Normal (%): 95%
  Population Pyknosed Nuclei (%): 10%
  Population Tubulin-Different-Phenotype (%): 26%
  Total Cell Count: 604
[6]
  Population Apoptotic (%): 31%
  Population Fragmented Nuclei (%): 7%
  Population Healthy Nuclei (%): 83%
  Population Hoechst High Intensity Objects (%): 7%
  Population Mitochondria Different-Phenotype (%): 52%
  Population Mitotic Cells (%): 68%
  Population Normal (%): 92%
  Population Pyknosed Nuclei (%): 8%
  Population Tubulin-Different-Phenotype (%): 21%
  Total Cell Count: 491
[7]
  Population Apoptotic (%): 33%
  Population Fragmented Nuclei (%): 8%
  Population Healthy Nuclei (%): 75%
  Population Hoechst High Intensity Objects (%): 5%
  Population Membrane Permeable-Phenotype (%): 0%
  Population Mitochondria Different-Phenotype (%): 34%
  Population Mitotic Cells (%): 66%
  Population Normal (%): 94%
  Population Pyknosed Nuclei (%): 16%
  Population Tubulin-Different-Phenotype (%): 31%
  Total Cell Count: 369
[8]
  Population Apoptotic (%): 39%
  Population Healthy Nuclei (%): 79%
  Population Hoechst High Intensity Objects (%): 6%
  Population Mitochondria Different-Phenotype (%): 40%
  Population Mitotic Cells (%): 60%
  Population Normal (%): 93%
  Population Pyknosed Nuclei (%): 12%
  Population Tubulin-Different-Phenotype (%): 20%
  Total Cell Count: 422
[9]
  Population Apoptotic (%): 23%
  Population Fragmented Nuclei (%): 13%
  Population Healthy Nuclei (%): 79%
  Population Hoechst High Intensity Objects (%): 2%
  Population Membrane Permeable-Phenotype (%): 1%
  Population Mitochondria Different-Phenotype (%): 16%
  Population Mitotic Cells (%): 76%
  Population Normal (%): 97%
  Population Pyknosed Nuclei (%): 7%
  Population Tubulin-Different-Phenotype (%): 14%
  Total Cell Count: 998
[10]
  Population Apoptotic (%): 19%
  Population Fragmented Nuclei (%): 14%
  Population Hoechst High Intensity Objects (%): 5%
  Population Membrane Permeable-Phenotype (%): 0%
  Population Mitochondria Different-Phenotype (%): 26%
  Population Mitotic Cells (%): 80%
  Population Normal (%): 94%
  Population Pyknosed Nuclei (%): 6%
  Population Tubulin-Different-Phenotype (%): 13%
  Total Cell Count: 673
[11]
  Population Apoptotic (%): 24%
  Population Fragmented Nuclei (%): 9%
  Population Healthy Nuclei (%): 79%
  Population Hoechst High Intensity Objects (%): 3%
  Population Membrane Permeable-Phenotype (%): 2%
  Population Mitochondria Different-Phenotype (%): 25%
  Population Mitotic Cells (%): 75%
  Population Normal (%): 96%
  Population Pyknosed Nuclei (%): 10%
  Population Tubulin-Different-Phenotype (%): 22%
  Total Cell Count: 479
[12]
  Population Apoptotic (%): 39%
  Population Fragmented Nuclei (%): 11%
  Population Healthy Nuclei (%): 82%
  Population Hoechst High Intensity Objects (%): 5%
  Population Mitochondria Different-Phenotype (%): 23%
  Population Mitotic Cells (%): 60%
  Population Normal (%): 94%
  Population Pyknosed Nuclei (%): 6%
  Population Tubulin-Different-Phenotype (%): 24%
  Total Cell Count: 555
